# Assay results taken from PubChem BioAssay AID651938 (NMMLSC, 2012).
# Target: Fluorogen activating protein scFv HL1.1-TO1 (AM2.2, synthetic construct)
# Test: competition with TO1-2p for soluble AM2.2 – biochemical, soluble FAP, fluorescence competition, artefact control for beta2AR internalization ligand project, dose response (AID 651938)
# Details: Soluble FAP AM2.2 with TO1-2p fluorogen
# In short: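 Assay system: soluble purified FAP AM2.2; Medium: cPBS buffer; Probe or stimulus: TO1-2p fluorogen, 10× Kd; Compound dosing: serial dilution series, water-diluted DMSO stocks; Read-out: EC50 from variable-slope sigmoidal curve fit.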
row,Compound,EC50
1,Cc1ccc(S(=O)(=O)N(C)CC(=O)N2CCN(c3ccccn3)CC2)cc1,19.8 µM
2,CN(CC(=O)N1CCN(c2ccccn2)CC1)S(=O)(=O)c1ccc(Cl)cc1,2.73 µM
